A selection: hits, their analogues and other compounds. The true share with any hit is near 4.7%.
HTR2A ag: agonists of mouse serotonin 5-HT2A receptor (HTR2A) | activation, % at 7.6 µM | 360,000 compounds, 0.66% hits | CHO-K1 mHTR2A beta-arrestin complementation, luminescence; percent of 30 µM serotonin response | P35363 | AID 624169;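 active = activation above a run cutoff, the mean activation of all tested compounds plus 3 SD, cut at about 14% in these data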;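 note: 0% = plate median of compound wells and 100% = 30 µM serotonin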
Target sequence (P35363 whole entry, looked up): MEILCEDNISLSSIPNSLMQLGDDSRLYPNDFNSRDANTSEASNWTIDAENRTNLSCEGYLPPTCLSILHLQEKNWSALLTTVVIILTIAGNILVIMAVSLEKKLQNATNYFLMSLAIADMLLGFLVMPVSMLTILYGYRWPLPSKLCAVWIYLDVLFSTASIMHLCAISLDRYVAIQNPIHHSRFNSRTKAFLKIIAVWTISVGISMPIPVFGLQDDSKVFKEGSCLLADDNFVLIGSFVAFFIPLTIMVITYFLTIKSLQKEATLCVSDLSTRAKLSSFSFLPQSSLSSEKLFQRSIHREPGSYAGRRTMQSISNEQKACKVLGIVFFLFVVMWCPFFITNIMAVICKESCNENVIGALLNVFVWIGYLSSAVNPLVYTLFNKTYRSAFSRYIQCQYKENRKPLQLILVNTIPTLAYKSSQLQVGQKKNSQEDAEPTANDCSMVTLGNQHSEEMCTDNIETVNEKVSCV
GAA850 FXN act: activators of GAA850 frataxin (FXN) promoter | HEK293 lucGAA850 FXN promoter luciferase reporter, 24 h; percent of 10 µM SAHA response | activation, % at 6 µM | 360,000 compounds, 0.56% hits | AID 540364;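 active = activation above the average of all compounds screened plus 3 SD, cutoff fixed separately per campaign, cut at about 7.5% in these data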;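 note: 0% = DMSO wells and 100% = 10 µM SAHA wells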
MC4R antag cAMP: human MC4R antagonism in cAMP assay | MC4R-expressing cells, MTII-stimulated cAMP, LANCE TR-FRET | inhibition, % at 6.5 µM | 360,000 compounds, 0.48% hits | AID 540295;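 active = inhibition above its plate's cutoff, the mean of tested wells on that plate plus 3 SD, cut at about 29% in these data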;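 note: 0% = Melanotan II alone and 100% = Melanotan II plus saturating MCL0020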
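Material: human MC4R-expressing U2OS cells. Probe or stimulus: Melanotan II challenge. Dosing: 6.5 µM single dose. Times: 30-min compound, 1-h challenge, 1-h detection, room temperature. Technique: TR-FRET with Eu-cAMP and labeled anti-cAMP, 671 nm. Replication: singlicate.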
MC4R barr agon: activates human MC4R beta-arrestin recruitment; P32245; U2OS MC4R beta-arrestin complementation, luminescence; percent of melanotan II response, DMSO zero; activation, % at 8.9 µM; 360,000 compounds, 0.98% hits; AID 540308;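 active = activation above a per-plate cutoff, the mean activation of sample wells on that plate plus 3 SD, cut at about 8% in these data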
AHR activator: human AHR activation. AHR-responsive luciferase reporter cells, luminescence. activation, % at 5 µM. 320,000 compounds, 2.5% hits; in the data active = activation above about 47%;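 note: 0% = vehicle wells and 100% = reference agonist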
AHR act confirm: confirmation of human aryl hydrocarbon receptor activators | shares compounds with AHR activator | human cells, AHR-responsive luciferase reporter, luminescence | activation, % at 9 µM | 2,300 compounds, 87% hits; in the data active = activation above about 49%;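 note: HepG2 hepatoma cells carrying a DRE-driven firefly luciferase reporter; 0% = vehicle wells and 100% = reference agonist wells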
PXR counter: counter-screen for AHR activators: human PXR activators; shares compounds with AHR activator; cell-based PXR reporter, luciferase luminescence; activation, % at 11.6 µM; 2,300 compounds, 88% hits; in the data active = activation above about 11%;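 note: human hepatoma DPX-2 cells expressing full-length human PXR; 0% = DMSO and 100% = reference agonist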
* marks the source's active call; other numbers are inactive results; x = not tested or not shown.

SMILES | HTR2A ag | GAA850 FXN act | MC4R antag cAMP | MC4R barr agon | AHR activator | AHR act confirm | PXR counter
Cc1cc(C(F)(F)F)n2ncc(-c3ccc(F)cc3)c2n1 | -3 | 0 | -9 | -2 | 88* | 120* | 23*
CC(=O)NC(c1cccc(F)c1)c1nc(-c2cc(F)cc(Cl)c2)cs1 (stereo not given) | -3 | 3 | -2 | -1 | x | x | x
CC(C)c1ccc(C(=O)N2CCCC(c3cc(C(=O)Nc4ccc5c(c4)OCO5)no3)C2)cc1 (stereo not given) | -3 | 0 | 3 | 1 | x | x | x
O=c1oc(CCCO)cc2ccc(C#Cc3cccnc3)cc12 | 10 | 3 | -3 | 0 | 88* | 76* | 18*
Fc1ccc(N/N=C2/CC(c3ccccc3)Oc3ccccc32)c(F)c1 (stereo not given) | -3 | 5 | 3 | 0 | 98* | 90* | 26*
COC(=O)/C(=C/c1ccc2c(c1)c1ccccc1n2C)NC(=O)c1ccccc1 | 2 | 0 | 2 | -2 | 82* | 104* | 97*
COc1ccc(-c2csc(NC(=O)CSCc3c(C)noc3C)n2)c(OC)c1 | 0 | 3 | 2 | 0 | -8 | x | x
COc1ccc(-c2ccc(-c3nc4ccc(C)cn4c3NC3CCCCC3)cc2OC)cc1 | -4 | 1 | 14 | -3 | 15 | x | x
CCOc1ccccc1NC(=O)c1ccoc1C | -4 | 1 | 5 | -1 | 81* | 89* | 13*
O=C(CCCCCNc1nc(=S)[nH]c2ccccc12)NCCc1c[nH]c2ccccc12 | -4 | -4 | 25 | -2 | 41 | x | x
Cc1cccc(NC(=O)CN2C(=O)NC3(CCCC3)C2=O)n1 | 3 | 1 | 1 | -1 | 1 | x | x
CCOC(=O)CCCCCN(Cc1ccccc1)S(=O)(=O)c1ccc([N+](=O)[O-])cc1 | 3 | 0 | 5 | 2 | 92* | 2 | 27*
Brc1ccc(-c2noc(-c3ccccn3)n2)o1 | 3 | 2 | 2 | -2 | 101* | 71* | 25*
O=C(NC1CCCC1)N[C@@H]1C=C[C@@H](CC(=O)N2CCOCC2)O[C@@H]1CO | 2 | x | x | x | x | x | x
COc1ccccc1CC(=O)N1CCN(c2ccccc2)CC1 | 0 | 0 | 0 | 0 | -2 | x | x
COC(=O)[C@]1(Cc2ccccc2)N[C@H](CN(C)C(=O)Nc2ccc(Cl)cc2)[C@@H]2C(=O)N(Cc3ccccc3)C(=O)[C@@H]21 | -1 | -2 | 10 | 3 | 2 | x | x
CCC(=O)Nc1nc(-c2ccccc2)ns1 | 1 | 4 | 7 | -2 | 102* | 84* | 32*
C=CCNC(=S)N/N=C/c1ccc(-c2ccc(Br)cc2)o1 | 1 | 3 | 9 | 8 | 81* | 132* | 19*
O=C(CC1Nc2cccc3cccc(c23)NC1=O)Nc1ccccc1 (stereo not given) | -3 | -2 | -1 | 0 | 136* | 99* | 79*
COc1ccccc1NC(=O)c1ccc2[nH]c(C)c(C)c2c1 | 1 | 4 | 8 | -1 | 113* | 133* | 69*
COc1ccc(CC(=O)NNC2=Nc3cccc4cccc2c34)cc1 | -9 | -2 | -8 | 0 | 15 | x | x
CCN1CC(CN(C)Cc2nc(-c3ccc(C(F)(F)F)cc3)oc2C)CC1=O (stereo not given) | 1 | 2 | -6 | 1 | 116* | 99* | 64*
Cc1ccc(CN2C(=O)C(C)Sc3ccc(C#N)cc32)cc1 (stereo not given) | -6 | 4 | -4 | 2 | x | x | x
CC1(Cc2ccc(S(C)(=O)=O)cc2)C(=O)Nc2ccc(Cl)cc21 (stereo not given) | -1 | -2 | 0 | -1 | x | x | x
Fc1ccc(-c2csc(Nc3ccccn3)n2)cc1 | 2 | 6 | 4 | 4 | 83* | 107* | 18*
O=C(COc1ccc(Cl)cc1Br)N1CCN(c2ncccn2)CC1 | -11 | -1 | -10 | -2 | x | x | x
O=C(N/N=C/c1ccc[nH]1)c1c[nH]c2ccccc12 | -2 | 2 | 0 | 6 | x | x | x
Cc1ccc(S(=O)(=O)N(C)C)cc1NC(=O)CSc1nc2ccccc2c(=O)n1CC1CCCO1 (stereo not given) | -8 | -2 | 14 | -2 | -1 | x | x

Source: PubChem
